This note sets out measurements from ChEMBL document CHEMBL3992505, “Optimization of substituted imidazobenzodiazepines as novel asthma treatments” (Eur J Med Chem, 2017).

Data set [1] has as its system Mus musculus. Briefly: Antiasthamatic effect in BALB/c mouse model of ovalbumin-induced asthma assessed as inhibition of airway hyperresponsiveness at 40 mg/kg, ip bid for 5 days. Format: functional, organism-based.
In data set [2] the test system is Blood. Briefly: Drug metabolism in mouse blood assessed as (S)-7-Methoxy-N-methyl-9-oxo-11,12,13,13a-tetrahydro-9H-benzo[e]imidazo[5,1-c]pyrrolo[1,2-a][1,4]diazepine-1-carboxamide formation at 5 mg/kg, ip after 3 mins by LC/MS/MS analysis. The data set is classed as ADME, organism-based. As to conditions: in vivo, 0.05 h.
Data set [3] can be described thus: Cytotoxicity in human BEAS2B cells after 48 hrs by Cell-titer Glo reagent based assay. Also noted: species or system BEAS-2B. As to conditions: read-out: LD50. The method in brief:
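Cells (HEK293, HepG2 or BEAS2B) exposed to compounds at a range of concentrations for 48 h; viability read by Cell-Titer Glo luminescence. Normalized to DMSO (negative) and 3-dibutylamino-1-(4-hexyl-phenyl)-propan-1-one at 150 μM final in DMSO (positive).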

Data set [4] in a line: Cmax in mouse blood at 5 mg/kg, ip by LC/MS/MS analysis. Format: ADME, organism-based. Also noted: dose 5 mg/kg, route intraperitoneal.
A short description of data set [5]: Tmax in mouse brain at 5 mg/kg, ip by LC/MS/MS analysis. The data set is classed as ADME, organism-based.
Data set [6] can be described thus: AUC (0 to t) in mouse blood at 5 mg/kg, ip by LC/MS/MS analysis. Format: ADME, organism-based.
The target in data set [7] is GABA A receptor alpha-4/beta-3/gamma-2 (Homo sapiens) (UniProt P18507+P28472+P48169). Briefly: Activity at GABAA alpha4beta3gamma2 receptor (unknown origin) expressed in HEK293T cells assessed as potentiation of GABA-mediated increase in channel current under holding potential at -80 mV at 1 uM by patch clamp assay. The data set is classed as cell-based. For orientation: Patch clamp records ionic current or voltage across a cell membrane.

In data set [8] the test system is Blood. The experiment in a line: Cmax in mouse blood assessed as (S)-7-Methoxy-N-methyl-9-oxo-11,12,13,13a-tetrahydro-9H-benzo[e]imidazo[5,1-c]pyrrolo[1,2-a][1,4]diazepine-1-carboxamide at 5 mg/kg, ip by LC/MS/MS analysis. Format: ADME, organism-based. Further details: dose 5 mg/kg, route intraperitoneal. The following applies: in vivo.
Data set [9] can be described thus: Tmax in mouse lung at 5 mg/kg, ip by LC/MS/MS analysis. The data set is classed as ADME, organism-based.
Data set [10] deals with Lung. Briefly: AUC (0 to t) in mouse lung at 5 mg/kg, ip by LC/MS/MS analysis. Format: ADME, organism-based. As to conditions: in vivo.
The subject of data set [11] is Brain. Briefly: AUC (0 to t) in mouse brain at 5 mg/kg, ip by LC/MS/MS analysis. The data set is classed as ADME, organism-based. As to conditions: in vivo.
Data set [12] concerns Mus musculus. The experiment in a line: Neurotoxicity in Swiss Webster mouse assessed as induction of senorimotor impairment at 40 mg/kg, ip administered 10 mins prior to testing and measured for 3 mins at 10 to 60 mins after drug administration by rotarod method. Format: toxicity, organism-based. The following applies: in vivo. The method in brief: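 Swiss Webster mice, pre-trained at 15 rpm until they held on for 3 min at three consecutive sessions, were given a single i.p. dose of 40 mg/kg in 10% DMSO/40% propylene glycol/50% PBS. Rotarod at 15 rpm for 3 min at 10, 30 and 60 min after dosing. Falls before 3 min scored as fail, with time of fall recorded. N = 10, mean ± SEM. Vehicle and diazepam 5 mg/kg i.p. controls. Mice rested 2–3 days between doses.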
(The rotarod test checks motor coordination on a turning rod.)

Data set [13] has as its system Mus musculus. Briefly: Antiasthamatic effect in BALB/c mouse model of ovalbumin-induced asthma assessed as inhibition of airway hyperresponsiveness at 40 mg/kg, ip administered 40 mins as single dose prior to measurement. The data set is classed as functional, organism-based.

Each structure is given as a SMILES string. Active and inactive are the calls of the source. No cut-off for these calls is given here. Bounds are passed on as bounds.

The term Cmax denotes the maximum level reached in the sampled fluid or tissue. What is called Tmax is the time from dosing to the highest level. As usually defined, the AUC(0-t) is the area under the concentration-time curve up to a stated or last time point. Read a high AUC(0-t) as more exposure. With `COc1ccc2c(c1)C(=O)N1CCC[C@H]1c1c(C(=O)N(C)C)ncn1-2`, the result in data set [1] was Active. For the same compound, the Drug metabolism result in data set [2] is given as “Metabolite_Detected”. Also, in data set [3], the CC50 at 48 h is over 400 µM. The Cmax came out at 691 ng/mL in [4] and 1176 ng/g in data set [8]. In addition, the time to peak (Tmax) in [5] is 10 min; in data set [9] it was 3 min. For the same compound, in data set [6], the exposure AUC(0-t) was 103 ng·h/mL. The Activity is 319 to 545% in data set [7] and “Non-Toxic” in data set [12]. Also, the values for the AUCt in data set [10] and in data set [11] were 764 ng·min/g and 2701 ng·min/g, respectively. The outcome in data set [13] was inactive.
